ChEMBL document CHEMBL1157506, “Synthesis and pharmacological characterization of chiral pyrrolidinylfuran derivatives: the discovery of new functionally selective muscarinic agonists” (J Med Chem, 2008)

Tests used:
[1] = species on record: Cavia porcellus; experiment: Intrinsic activity at muscarinic M1/M4 receptor in guinea pig lung assessed as effect on tissue contraction relative to control
[2] = species on record: Cavia porcellus; experiment: Intrinsic activity at muscarinic M3 receptor in guinea pig ileum assessed as effect on tissue tension changes relative to control; format: tissue-based
Procedure, shortened: (§1)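 Ileum tension changes recorded isotonically after 30 min equilibration. APE curves were run at 30 min intervals; the first was discarded and the second was taken as control. Cumulative agonist curves followed, with responses expressed as % of the control maximum. Parallel reference-only tissues served as sensitivity checks.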

[3] = species on record: Cavia porcellus; experiment: Intrinsic activity at muscarinic M2 receptor in guinea pig atrium assessed as effect on inotropic activity relative to control; format: tissue-based; conditions: Cardiac atrium
Procedure, shortened: (§2)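 Left atria in PSS at 30 °C, paced via platinum electrodes (1 ms, 1 Hz, 5-10 V). Inotropic force recorded isometrically after 2 h equilibration. A cumulative APE reference curve was obtained, then cumulative agonist curves. Responses are expressed as % of the control maximal response.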

[4] = molecular target: Muscarinic acetylcholine receptor M3 (Homo sapiens, UniProt P20309); experiment: Displacement of [3H]NMS from human muscarinic M3 receptor expressed in CHO cells by liquid scintillation counter; format: cell-based
Muscarinic acetylcholine receptor M3, sequence (P20309 whole entry): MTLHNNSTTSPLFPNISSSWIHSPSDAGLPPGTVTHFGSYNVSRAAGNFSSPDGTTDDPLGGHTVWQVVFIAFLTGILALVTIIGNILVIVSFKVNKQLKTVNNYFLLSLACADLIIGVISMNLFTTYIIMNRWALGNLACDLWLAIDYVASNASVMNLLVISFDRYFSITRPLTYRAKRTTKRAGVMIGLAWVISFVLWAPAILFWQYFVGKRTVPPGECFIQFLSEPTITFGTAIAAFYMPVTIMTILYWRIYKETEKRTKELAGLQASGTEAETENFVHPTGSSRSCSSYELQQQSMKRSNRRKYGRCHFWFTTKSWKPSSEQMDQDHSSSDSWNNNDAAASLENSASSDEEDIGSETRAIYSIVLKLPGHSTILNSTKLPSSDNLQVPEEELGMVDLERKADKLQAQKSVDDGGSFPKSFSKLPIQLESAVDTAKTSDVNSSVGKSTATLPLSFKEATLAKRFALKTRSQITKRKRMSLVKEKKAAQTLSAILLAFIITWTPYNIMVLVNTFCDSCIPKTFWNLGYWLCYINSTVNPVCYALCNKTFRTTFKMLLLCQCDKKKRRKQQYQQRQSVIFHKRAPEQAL

[5] = molecular target: T1, Muscarinic acetylcholine receptor M5 (Homo sapiens, UniProt P08912); experiment: Displacement of [3H]NMS from human muscarinic M5 receptor expressed in CHO cells by liquid scintillation counter; format: cell-based
T1 sequence (P08912 whole entry): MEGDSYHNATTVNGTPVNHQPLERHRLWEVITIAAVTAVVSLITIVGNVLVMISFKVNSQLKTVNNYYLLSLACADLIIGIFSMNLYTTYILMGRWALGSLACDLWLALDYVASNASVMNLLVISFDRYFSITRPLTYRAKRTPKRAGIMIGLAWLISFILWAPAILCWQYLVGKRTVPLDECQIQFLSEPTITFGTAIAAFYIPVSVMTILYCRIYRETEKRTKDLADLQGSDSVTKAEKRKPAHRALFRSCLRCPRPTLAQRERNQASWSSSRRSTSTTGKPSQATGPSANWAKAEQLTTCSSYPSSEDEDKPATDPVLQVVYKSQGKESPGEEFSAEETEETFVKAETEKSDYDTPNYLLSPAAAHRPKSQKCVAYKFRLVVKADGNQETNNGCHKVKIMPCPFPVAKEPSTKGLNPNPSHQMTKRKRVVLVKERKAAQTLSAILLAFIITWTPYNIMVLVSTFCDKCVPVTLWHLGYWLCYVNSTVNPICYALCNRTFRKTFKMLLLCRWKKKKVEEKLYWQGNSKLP
Procedure, shortened: (§3)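 Membrane protein was 70 µg/mL for hm2, 50 µg/mL for hm4 and 25 µg/mL for hm5. Incubation was 120 min at room temperature in 25 mM sodium phosphate with 5 mM MgCl2, pH 7.4. GF/C filtration and scintillation counting followed; duplicates.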

[6] = molecular target: T2, Muscarinic acetylcholine receptor M2 (Homo sapiens, UniProt P08172); experiment: Displacement of [3H]NMS from human muscarinic M2 receptor expressed in CHO cells by liquid scintillation counter; format: cell-based; procedure, shortened: as §3
T2 sequence (P08172 whole entry): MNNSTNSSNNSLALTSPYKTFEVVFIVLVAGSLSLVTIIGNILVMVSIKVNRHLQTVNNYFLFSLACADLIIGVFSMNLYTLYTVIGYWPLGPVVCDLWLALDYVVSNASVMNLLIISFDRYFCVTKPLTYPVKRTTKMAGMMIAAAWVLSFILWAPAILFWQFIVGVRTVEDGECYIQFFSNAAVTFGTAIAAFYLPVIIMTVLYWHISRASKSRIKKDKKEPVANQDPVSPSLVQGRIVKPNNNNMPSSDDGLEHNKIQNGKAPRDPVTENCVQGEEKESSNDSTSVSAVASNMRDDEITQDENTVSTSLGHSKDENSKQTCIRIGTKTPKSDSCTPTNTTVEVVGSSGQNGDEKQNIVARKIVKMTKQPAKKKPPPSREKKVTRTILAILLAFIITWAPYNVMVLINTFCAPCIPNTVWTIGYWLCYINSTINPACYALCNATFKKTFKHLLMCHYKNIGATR

[7] = species on record: Oryctolagus cuniculus; experiment: Intrinsic activity at muscarinic M1/M4 receptor in New Zealanda white rabbit vas deferens assessed as effect on isometric tissue contraction relative to control; format: tissue-based
Procedure, shortened: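 Vas deferens in solution with 10^-6 M yohimbine and 10^-8 M tripitramine at 30 °C, field-stimulated (0.1 ms, 2 Hz, 10-15 V). Contractions recorded isometrically after 1 h equilibration. A cumulative McN-A-343 reference curve was built, then cumulative curves to the test agonist. Responses are expressed as % of the control curve's maximum. Parallel reference-only tissues served as sensitivity checks.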

[8] = molecular target: T3, Muscarinic acetylcholine receptor M1 (Homo sapiens, UniProt P11229); experiment: Displacement of [3H]NMS from human muscarinic M1 receptor expressed in CHO cells by liquid scintillation counter; format: cell-based
T3 sequence (P11229 whole entry): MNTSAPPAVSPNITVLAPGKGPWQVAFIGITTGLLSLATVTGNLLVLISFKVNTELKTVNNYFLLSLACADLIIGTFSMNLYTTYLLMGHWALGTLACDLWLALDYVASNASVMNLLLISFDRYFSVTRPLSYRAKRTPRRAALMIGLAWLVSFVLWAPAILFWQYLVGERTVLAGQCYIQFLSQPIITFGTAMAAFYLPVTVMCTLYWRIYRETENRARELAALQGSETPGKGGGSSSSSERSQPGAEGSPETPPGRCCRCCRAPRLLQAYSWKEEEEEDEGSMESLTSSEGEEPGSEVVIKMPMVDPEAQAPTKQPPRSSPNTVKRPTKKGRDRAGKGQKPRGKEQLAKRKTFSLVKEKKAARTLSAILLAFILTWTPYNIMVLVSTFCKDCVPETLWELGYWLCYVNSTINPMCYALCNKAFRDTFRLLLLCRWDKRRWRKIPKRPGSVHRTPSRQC

[9] = Agonist activity at muscarinic M3 receptor in guinea pig ileum assessed as effect on tissue tension changes; format: functional, Cavia porcellus; procedure, shortened: as §1
[10] = molecular target: T4, Muscarinic acetylcholine receptor M4 (Homo sapiens, UniProt P08173); experiment: Displacement of [3H]NMS from human muscarinic M4 receptor expressed in CHO cells by liquid scintillation counter; format: cell-based; procedure, shortened: as §3
T4 sequence (P08173 whole entry): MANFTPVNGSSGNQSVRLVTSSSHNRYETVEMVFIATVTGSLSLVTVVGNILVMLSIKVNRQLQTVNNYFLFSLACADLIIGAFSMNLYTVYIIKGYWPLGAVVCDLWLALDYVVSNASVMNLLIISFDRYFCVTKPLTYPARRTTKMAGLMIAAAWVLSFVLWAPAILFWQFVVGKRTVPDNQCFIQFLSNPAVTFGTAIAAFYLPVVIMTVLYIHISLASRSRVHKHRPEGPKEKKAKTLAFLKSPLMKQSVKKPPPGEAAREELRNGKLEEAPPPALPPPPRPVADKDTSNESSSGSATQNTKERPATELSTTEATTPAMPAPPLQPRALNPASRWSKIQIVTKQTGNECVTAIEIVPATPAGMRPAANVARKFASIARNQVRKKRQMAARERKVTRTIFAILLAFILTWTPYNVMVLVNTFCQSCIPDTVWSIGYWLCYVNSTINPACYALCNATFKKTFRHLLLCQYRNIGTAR

[11] = Agonist activity at muscarinic M2 receptor in guinea pig atrium assessed as effect on inotropic activity; format: functional, Cavia porcellus, Cardiac atrium; procedure, shortened: as §2
[12] = Antagonist activity at muscarinic M1/M4 receptor in guinea pig lung assessed as effect on tissue contraction; format: functional, Cavia porcellus
[13] = Antagonist activity at muscarinic M1/M4 receptor in New Zealanda white rabbit vas deferens assessed as effect on isometric tissue contraction; format: functional, Oryctolagus cuniculus
Procedure, shortened: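 Rabbit vas deferens bathed at 30 °C with 10^-6 M yohimbine and 10^-8 M tripitramine to block α2-adrenoceptors and M2 receptors. Electrically stimulated with square-wave pulses (0.1 ms, 2 Hz, 10-15 V) and equilibrated 1 h. Isometric contractions recorded during a cumulative dose-response curve to McN-A-343. Responses are expressed as % of maximal control-curve response, with parallel reference-agonist-only tissues run.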

[14] = Agonist activity at muscarinic M1/M4 receptor in guinea pig lung assessed as effect on tissue contraction; format: functional, Cavia porcellus

SMILES | Intrinsic activity [1] | Intrinsic activity [2] | Intrinsic activity [3] | Ki [4] [µM] | Ki [5] [µM] | Ki [6] [µM] | Intrinsic activity [7] | Ki [8] [µM] | pD2 [9] | Ki [10] [µM] | pD2 [11] | pKb [12] | pKb [13] | pD2 [12] | pD2 [14] | A50 [3]
C[N+](C)(C)CCOC(N)=O.[Cl-] [CARBACHOL] | 1 | 1 | 1 | – | – | – | – | – | – | – | – | – | – | – | – | –
C[N+]1(C)CCC[C@H]1c1ccco1.[I-] | – | 0.41 | 0.3 | 21.4 | 20.9 | 7.41 | 0.21 | 30.9 | 5.77 | 21.4 | 7.19 | <5 | – | – | – | –
C[N+](C)(C)CC#CCOC(=O)Nc1cccc(Cl)c1 | – | – | – | 2.4 | 3.8 | 3.24 | 1 | 1.95 | – | 9.12 | – | – | – | – | – | –
Cc1ccc(C2CCC[N+]2(C)C)o1.[I-] (racemic) | – | 0.28 | 0.33 | 6.92 | 4.68 | 1.91 | – | 7.41 | 7.25 | 4.37 | 7.55 | <5 | – | – | – | –
Cc1ccc([C@@H]2CCCN2)o1 | – | 1 | 0.6 | 148 | 138 | 28.8 | – | 155 | 5 | 209 | 6.1 | 5 | <5 | – | – | –
Cc1ccc([C@H]2CCCN2C)o1 | – | 0.22 | 0.32 | 28.8 | 31.6 | 19.5 | – | 44.7 | 4.93 | 58.9 | 6.4 | <5 | <5 | – | – | –
Cc1ccc(C2CCCN2)o1 (racemic) | – | 0.97 | 1 | 18.2 | 19.1 | 4.27 | – | 38 | 5.57 | 51.3 | 6.66 | 5.51 | – | – | – | –
C[N+]1(C)CCC[C@@H]1c1ccco1.[I-] | – | 0.25 | 0.4 | 17.8 | 23.4 | 14.1 | 0.28 | 51.3 | 5.37 | 28.2 | 6.49 | – | – | <5 | – | –
CN1CCCC1c1ccco1 (racemic) | 0.25 | 0.35 | 0.4 | 44.7 | 44.7 | 41.7 | 0.22 | 33.1 | 5.7 | 69.2 | 7.25 | – | – | – | 6.87 | –
Cc1ccc([C@H]2CCCN2)o1 | 0.32 | 1 | – | 12 | 15.8 | 3.24 | 1 | 14.5 | 6.16 | 29.5 | 6.71 | – | – | – | 5.45 | 1
c1coc(C2CCCN2)c1 (racemic) | – | – | – | 11.5 | 16.6 | 29.5 | – | 178 | – | 87.1 | – | – | – | – | – | –
C[N+]1(C)CCCC1c1ccco1.[I-] (racemic) | – | 0.19 | 0.38 | 2.75 | 3.16 | 3.72 | 0.26 | 5.25 | 5.65 | 6.46 | 6.65 | – | – | <5 | – | –
Cc1ccc(C[N+](C)(C)C)o1 | – | – | – | 6.17 | 6.92 | 0.955 | – | 7.94 | – | 6.31 | – | – | – | – | – | –
C#CCOC(=O)C1=CCCN(C)C1 [ARECAIDINE PROPARGYL ESTER] | 1 | 1 | 1 | – | – | – | 1 | – | 7.64 | – | 8.67 | – | – | – | 5.56 | –
c1coc([C@@H]2CCCN2)c1 | – | – | – | 43.7 | 47.9 | 107 | – | 63.1 | – | 102 | – | – | – | – | – | –
Cc1ccc([C@H]2CCC[N+]2(C)C)o1.[I-] | – | 0.26 | 0.44 | 7.76 | 9.55 | 2.69 | – | 13.8 | 7.1 | 13.8 | 7.66 | <5 | 5.67 | – | – | –
CN1CCC[C@@H]1c1ccco1 | – | 0.31 | 0.45 | 81.3 | 75.9 | 47.9 | 0.47 | 77.6 | 5.65 | 79.4 | 7.38 | <5 | – | – | – | –
c1coc([C@H]2CCCN2)c1 | – | – | – | 25.1 | 31.6 | 77.6 | – | 46.8 | – | 89.1 | – | – | – | – | – | –
